# Key:
# OVCAR-8 [1] = assay: Growth inhibition of human OVCAR8 cells measured after 96 hrs by sulforhodamine B assay; format: functional, cell-based; conditions: OVCAR-8, 96 h
# NCI/ADR-RES [2] = assay: Growth inhibition of human NCI/ADR-RES cells over expressing Pgp measured after 96 hrs by sulforhodamine B assay; format: functional, cell-based
# HeLa [3] = assay: Growth inhibition of human HeLa cells over expressing beta3-tubulin measured after 96 hrs by sulforhodamine B assay; format: functional, cell-based
# In short: (§1)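 Exposed 96 h to varying compound concentrations in 0.5% DMSO. Cell protein measured by sulforhodamine B; IC50 = concentration halving the increase in cell protein versus untreated cultures.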
# HeLa [4] = assay: Growth inhibition of human HeLa cells measured after 96 hrs by sulforhodamine B assay; format: functional, cell-based; in short: as §1
# NCI-H322M = assay: Growth inhibition of human NCI-H322M cells incubated for 48 hrs by sulforhodamine B assay; format: functional
# MDA-MB-231 = assay: Growth inhibition of human MDA-MB-231 cells incubated for 48 hrs by sulforhodamine B assay; format: functional; conditions: MDA-MB-231, 48 h
# RXF 393 = assay: Growth inhibition of human RXF393 cells incubated for 48 hrs by sulforhodamine B assay; format: functional; conditions: RXF 393, 48 h
# M14 = assay: Growth inhibition of human M14 cells incubated for 48 hrs by sulforhodamine B assay; format: functional; conditions: M14, 48 h
# BT-549 = assay: Growth inhibition of human BT549 cells incubated for 48 hrs by sulforhodamine B assay; format: functional; conditions: BT-549, 48 h
# TK-10 = assay: Growth inhibition of human TK10 cells incubated for 48 hrs by sulforhodamine B assay; format: functional; conditions: TK-10, 48 h
# HOP-62 = assay: Growth inhibition of human HOP62 cells incubated for 48 hrs by sulforhodamine B assay; format: functional; conditions: HOP-62, 48 h
# NCI-H522 = assay: Growth inhibition of human NCI-H522 cells incubated for 48 hrs by sulforhodamine B assay; format: functional; conditions: NCI-H522, 48 h
# NCI-H226 = assay: Growth inhibition of human NCI-H226 cells incubated for 48 hrs by sulforhodamine B assay; format: functional; conditions: NCI-H226, 48 h
# T47D = assay: Growth inhibition of human T47D cells incubated for 48 hrs by sulforhodamine B assay; format: functional
# NCI-H460 = assay: Growth inhibition of human NCI-H460 cells incubated for 48 hrs by sulforhodamine B assay; format: functional; conditions: NCI-H460, 48 h
# HCT-15 = assay: Growth inhibition of human HCT15 cells incubated for 48 hrs by sulforhodamine B assay; format: functional; conditions: HCT-15, 48 h
# IGROV-1 = assay: Growth inhibition of human IGROV1 cells incubated for 48 hrs by sulforhodamine B assay; format: functional; conditions: IGROV-1, 48 h
# HCC 2998 = assay: Growth inhibition of human HCC2998 cells incubated for 48 hrs by sulforhodamine B assay; format: functional; conditions: HCC 2998, 48 h
# EKVX = assay: Growth inhibition of human EKVX cells incubated for 48 hrs by sulforhodamine B assay; format: functional
# CAKI-1 = assay: Growth inhibition of human Caki1 cells incubated for 48 hrs by sulforhodamine B assay; format: functional; conditions: CAKI-1, 48 h
# 786-0 = assay: Growth inhibition of human 786-0 cells incubated for 48 hrs by sulforhodamine B assay; format: functional; conditions: 786-0, 48 h
# OVCAR-5 = assay: Growth inhibition of human OVCAR5 cells incubated for 48 hrs by sulforhodamine B assay; format: functional; conditions: OVCAR-5, 48 h
# SK-OV-3 = assay: Growth inhibition of human SKOV3 cells incubated for 48 hrs by sulforhodamine B assay; format: functional; conditions: SK-OV-3, 48 h
# OVCAR-3 = assay: Growth inhibition of human OVCAR3 cells incubated for 48 hrs by sulforhodamine B assay; format: functional; conditions: OVCAR-3, 48 h
# SF-268 = assay: Growth inhibition of human SF268 cells incubated for 48 hrs by sulforhodamine B assay; format: functional; conditions: SF-268, 48 h
# HCT-116 = assay: Growth inhibition of human HCT116 cells incubated for 48 hrs by sulforhodamine B assay; format: functional; conditions: HCT-116, 48 h
# OVCAR-4 = assay: Growth inhibition of human OVCAR4 cells incubated for 48 hrs by sulforhodamine B assay; format: functional; conditions: OVCAR-4, 48 h
# SN12C = assay: Growth inhibition of human SN12C cells incubated for 48 hrs by sulforhodamine B assay; format: functional
# MCF7 = assay: Growth inhibition of human MCF7 cells incubated for 48 hrs by sulforhodamine B assay; format: functional; conditions: MCF7, 48 h
# SF-539 = assay: Growth inhibition of human SF539 cells incubated for 48 hrs by sulforhodamine B assay; format: functional; conditions: SF-539, 48 h
# Bos taurus = species: Bos taurus; assay: Displacement of [3H]colchicine from bovine brain tubulin at 5 uM measured after 10 mins by liquid scintillation counting method relative to control
# ACHN = assay: Growth inhibition of human ACHN cells incubated for 48 hrs by sulforhodamine B assay; format: functional
# NCI/ADR-RES [5] = assay: Growth inhibition of human NCI/ADR-RES cells incubated for 48 hrs by sulforhodamine B assay; format: functional
# SW-620 = assay: Growth inhibition of human SW620 cells incubated for 48 hrs by sulforhodamine B assay; format: functional; conditions: SW-620, 48 h
# SNB-19 = assay: Growth inhibition of human SNB19 cells incubated for 48 hrs by sulforhodamine B assay; format: functional; conditions: SNB-19, 48 h
# MOLT-4 = assay: Growth inhibition of human MOLT4 cells incubated for 48 hrs by sulforhodamine B assay; format: functional; conditions: MOLT-4, 48 h
# A498 = assay: Growth inhibition of human A498 cells incubated for 48 hrs by sulforhodamine B assay; format: functional; conditions: A498, 48 h
# RPMI-8226 = assay: Growth inhibition of human RPMI8226 cells incubated for 48 hrs by sulforhodamine B assay; format: functional; conditions: RPMI-8226, 48 h
# LOX IMVI = assay: Growth inhibition of human LOXIMVI cells incubated for 48 hrs by sulforhodamine B assay; format: functional
# CCRF-CEM = assay: Growth inhibition of human CCRF-CEM cells incubated for 48 hrs by sulforhodamine B assay; format: functional
# SR = assay: Growth inhibition of human SR cells incubated for 48 hrs by sulforhodamine B assay; format: functional
# HL-60(TB) = assay: Growth inhibition of human HL-60(TB) cells incubated for 48 hrs by sulforhodamine B assay; format: functional; conditions: HL-60, 48 h
# MDA-MB-468 = assay: Growth inhibition of human MDA-MB-468 cells incubated for 48 hrs by sulforhodamine B assay; format: functional; conditions: MDA-MB-468, 48 h
# UO-31 = assay: Growth inhibition of human UO31 cells incubated for 48 hrs by sulforhodamine B assay; format: functional; conditions: UO-31, 48 h
# NCI-H23 = assay: Growth inhibition of human NCI-H23 cells incubated for 48 hrs by sulforhodamine B assay; format: functional; conditions: NCI-H23, 48 h
# OVCAR-8 [6] = assay: Growth inhibition of human OVCAR8 cells incubated for 48 hrs by sulforhodamine B assay; format: functional; conditions: OVCAR-8, 48 h
# U-251 = assay: Growth inhibition of human U251 cells incubated for 48 hrs by sulforhodamine B assay; format: functional; conditions: U-251, 48 h
# UACC-257 = assay: Growth inhibition of human UACC257 cells incubated for 48 hrs by sulforhodamine B assay; format: functional; conditions: UACC-257, 48 h
# K562 = assay: Growth inhibition of human K562 cells incubated for 48 hrs by sulforhodamine B assay; format: functional; conditions: K562, 48 h
# UACC-62 = assay: Growth inhibition of human UACC62 cells incubated for 48 hrs by sulforhodamine B assay; format: functional; conditions: UACC-62, 48 h
# Malme-3M = assay: Growth inhibition of human MALME-3M cells incubated for 48 hrs by sulforhodamine B assay; format: functional
# Hs-578T = assay: Growth inhibition of human Hs578T cells incubated for 48 hrs by sulforhodamine B assay; format: functional
# HOP-92 = assay: Growth inhibition of human HOP92 cells incubated for 48 hrs by sulforhodamine B assay; format: functional; conditions: HOP-92, 48 h
# COLO 205 = assay: Growth inhibition of human COLO205 cells incubated for 48 hrs by sulforhodamine B assay; format: functional; conditions: COLO 205, 48 h
# SNB-75 = assay: Growth inhibition of human SNB75 cells incubated for 48 hrs by sulforhodamine B assay; format: functional; conditions: SNB-75, 48 h
# SK-MEL-28 = assay: Growth inhibition of human SK-MEL-28 cells incubated for 48 hrs by sulforhodamine B assay; format: functional; conditions: SK-MEL-28, 48 h
# DU-145 = assay: Growth inhibition of human DU145 cells incubated for 48 hrs by sulforhodamine B assay; format: functional; conditions: DU-145, 48 h
# SF-295 = assay: Growth inhibition of human SF295 cells incubated for 48 hrs by sulforhodamine B assay; format: functional; conditions: SF-295, 48 h
# SK-MEL-5 = assay: Growth inhibition of human SK-MEL-5 cells incubated for 48 hrs by sulforhodamine B assay; format: functional; conditions: SK-MEL-5, 48 h
# MDA-MB-435 = assay: Growth inhibition of human MDA-MB-435 cells incubated for 48 hrs by sulforhodamine B assay; format: functional; conditions: MDA-MB-435, 48 h
# A549 = assay: Growth inhibition of human A549/ATCC cells incubated for 48 hrs by sulforhodamine B assay; format: functional; conditions: A549, 48 h
# KM12 = assay: Growth inhibition of human KM12 cells incubated for 48 hrs by sulforhodamine B assay; format: functional; conditions: KM12, 48 h
smiles,measurement,setting,value
CC(=O)O[C@H]1C(=O)[C@@]2(C)[C@H]([C@H](OC(=O)c3ccccc3)[C@]3(O)C[C@H](OC(=O)[C@H](O)[C@@H](NC(=O)c4ccccc4)c4ccccc4)C(C)=C1C3(C)C)[C@]1(OC(C)=O)CO[C@@H]1C[C@@H]2O [PACLITAXEL],IC50,OVCAR-8 [1],0.005 µM
same,IC50,NCI/ADR-RES [2],2.5 µM
same,IC50,HeLa [3],0.016 µM
same,IC50,HeLa [4],0.0053 µM
COc1ccc2c(c1)CCCN2c1nc(C)nc2c(Cc3ccccc3)c[nH]c12,GI50,NCI-H322M,0.362 µM
same,GI50,MDA-MB-231,0.641 µM
same,GI50,RXF 393,0.212 µM
same,GI50,M14,0.252 µM
same,GI50,BT-549,0.755 µM
same,GI50,TK-10,0.123 µM
same,GI50,HOP-62,0.379 µM
same,GI50,NCI-H522,0.316 µM
same,GI50,NCI-H226,0.136 µM
same,GI50,T47D,0.128 µM
same,GI50,NCI-H460,0.337 µM
same,GI50,HCT-15,0.366 µM
same,GI50,IGROV-1,0.44 µM
same,GI50,HCC 2998,0.318 µM
same,GI50,EKVX,0.463 µM
same,GI50,CAKI-1,0.341 µM
same,GI50,786-0,0.934 µM
same,GI50,OVCAR-5,0.543 µM
same,GI50,SK-OV-3,0.423 µM
same,GI50,OVCAR-3,0.285 µM
same,GI50,SF-268,0.723 µM
same,GI50,HCT-116,0.368 µM
same,GI50,OVCAR-4,0.468 µM
same,GI50,SN12C,0.618 µM
same,GI50,MCF7,0.248 µM
same,GI50,SF-539,0.26 µM
same,inhibition,Bos taurus,43%
same,GI50,ACHN,0.83 µM
same,GI50,NCI/ADR-RES [5],0.265 µM
same,GI50,SW-620,0.37 µM
same,GI50,SNB-19,0.549 µM
same,GI50,MOLT-4,0.345 µM
same,GI50,A498,0.197 µM
same,GI50,RPMI-8226,0.266 µM
same,GI50,LOX IMVI,0.521 µM
same,GI50,CCRF-CEM,0.226 µM
same,IC50,HeLa [4],0.25 µM
same,GI50,SR,0.922 µM
same,GI50,HL-60(TB),0.222 µM
same,GI50,MDA-MB-468,0.153 µM
same,GI50,UO-31,0.39 µM
same,GI50,NCI-H23,0.32 µM
same,GI50,OVCAR-8 [6],0.487 µM
same,GI50,U-251,0.316 µM
same,GI50,UACC-257,0.108 µM
same,GI50,K562,0.111 µM
same,GI50,UACC-62,0.659 µM
same,GI50,Malme-3M,0.33 µM
same,GI50,Hs-578T,0.582 µM
same,GI50,HOP-92,0.189 µM
same,GI50,COLO 205,0.232 µM
same,GI50,SNB-75,0.182 µM
same,GI50,SK-MEL-28,0.368 µM
same,GI50,DU-145,0.383 µM
same,GI50,SF-295,0.192 µM
same,GI50,SK-MEL-5,0.325 µM
same,GI50,MDA-MB-435,0.341 µM
same,GI50,A549,0.406 µM
same,GI50,KM12,0.366 µM

# From ChEMBL document CHEMBL3997769, “Discovery and preclinical evaluation of 7-benzyl-N-(substituted)-pyrrolo[3,2-d]pyrimidin-4-amines as single agents with microtubule targeting effects along with triple-acting angiokinase inhibition as antitumor agents” (Bioorg Med Chem, 2017)
